Active and inactive are the calls of the source.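 How the source made its calls, unless noted: active means viability loss from added drug above about 55%, and viability with drug at most 40%, in both replicates (limit read from the data, passing the limit was not always enough); inconclusive means both conditions met in only one replicate; inactive means neither replicate meets both conditions.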
Legend:
[1] = SK-BR-3 cell growth inhibitors, pilot screen, 24 h, human (AID 572;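 active means viability at or below 10% of carrier control in both of two separate runs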;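 further: compound exposure lasted between 18 and 24 h rather than exactly 24 h; 100% = carrier-treated control wells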); conditions: SK-BR-3 viability, CellTiter-Glo luminescence, at 10 µM, stronger effect = lower value
[2] = HUVEC growth inhibition – cell-based, human, primary screen (AID 575;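 active means viability at or below 30% in both replicate assays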;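 further: 100% = median of untreated cell wells with 0.1% DMSO on each plate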); conditions: HUVEC proliferation, CellTiter-Glo luminescence, 72 h; at 10 µM; stronger effect = lower value
In short: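 System: primary human umbilical vein endothelial cells; Quantity: 1250 endothelial cells in each well; Buffer or medium: supplemented EBM, 2% fetal bovine serum; Doses: one dose, 10 µM final, 0.1% DMSO; Incubation: 72 h compound incubation; Technique: ATP-based CellTiter-Glo luminescent read; Evaluation: percent of median DMSO-control luminescence; Controls: vehicle and MePR control wells.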

[3] = growth inhibitors of H69AR lung tumor, primary screen, human, duplicate replicates (AID 580;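 active means viability at or under a set limit in both replicates, limit being median viability minus 3 SD, cut at about 48% in these data, passing the limit was not always enough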;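 further: 100% = mean luminescence of untreated wells and 0% = no signal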); conditions: H69AR lung tumor cells viability, ATP luminescence, 72 h; at 10 µM; stronger effect = lower value
[4] = reversal of MRP1-mediated doxorubicin resistance, pilot screen, H69AR cells, doxorubicin co-treatment (AID 601); conditions: CellTiter-Glo, 72 h, at 10 µM; for differential viability (reversal): stronger effect = higher value
[5] = 384-well plate pilot, post-Golgi transport modulator project, inhibition of yeast transport mutant growth (AID 636; in the data active means inhibition above about 31%); conditions: absorbance 615 nm, about 18 h, stronger effect = higher value
[6] = growth suppression of yeast trafficking mutant, preliminary HTS, modulators of trafficking downstream of Golgi apparatus project, 1536-format plate, OD 615 nm (AID 637; in the data active means inhibition above about 30%); conditions: yeast transport mutant growth, absorbance 615 nm, 18 h; stronger effect = higher value
[7] = H69AR cells + 2 uM doxorubicin, measured here: viability with 2 uM doxorubicin, stronger effect = lower value
[8] = H69AR cells, compound alone cytotoxicity

SMILES | viability [1] | viability [2] | viability [3] | differential viability (reversal) ([4]; H69AR cells + 2 uM doxorubicin) | viability [4, 7] | viability [4, 8] | inhibition [5] | inhibition [6]
O=C(Nc1ccc(NC(=O)c2ccco2)nc1)c1cccnc1 | 102% (inactive) | 121% (inactive) | 88.7% (inactive) | -1.89% (inactive) | 90.6% | 88.7% | -7.4% (inactive) | 0.65% (inactive)
CCOC(=O)c1cnc(SC2CC(=O)N(c3ccc(OC)c(OC)c3)C2=O)nc1N (stereo not drawn) | 121% (inactive) | 101% (inactive) | 111% (inactive) | 14% (inactive) | 96.8% | 111% | -0.55% (inactive) | 1.13% (inactive)
CC(=O)OC[C@H]1O[C@@H](n2ncc(=O)[nH]c2=O)[C@H](OC(C)=O)[C@@H]1OC(C)=O | 103% (inactive) | 84.3% (inactive) | 91.3% (inactive) | 3.12% (inactive) | 88.2% | 91.3% | -0.39% (inactive) | 3.17% (inactive)
Cc1ccc(NC(=O)CC2C(=O)NC3CCCCC3N2C(=O)c2ccc(F)cc2)cc1C (stereo not drawn) | 108% (inactive) | 100% (inactive) | 101% (inactive) | 12.5% (inactive) | 88.5% | 101% | -2.47% (inactive) | 3.11% (inactive)
C1=C(CCNc2ncnc3c2cnn3-c2ccccc2)CCCC1 | 98% (inactive) | 116% (inactive) | 88.7% (inactive) | 6.36% (inactive) | 82.3% | 88.7% | -4.13% (inactive) | 0.91% (inactive)
COc1ccc(CC(=O)Nc2c3c(nn2-c2cccc(Cl)c2)CS(=O)C3)cc1 (stereo not drawn) | 111% (inactive) | 95.6% (inactive) | 104% (inactive) | 14.5% (inactive) | 89.5% | 104% | -2.73% (inactive) | -1.97% (inactive)
O=C(NC1CC1)C1CCC(=O)N1C1CCCC1 (stereo not drawn) | 93% (inactive) | 102% (inactive) | 105% (inactive) | 16.3% (inactive) | 88.4% | 105% | -1.17% (inactive) | 0.33% (inactive)
O=C(CNCC1CCCO1)Nc1ccccc1-n1cccc1 (stereo not drawn) | 80% (inactive) | 106% (inactive) | 95.7% (inactive) | 5.03% (inactive) | 90.6% | 95.7% | -8.38% (inactive) | -2.36% (inactive)
COc1ccc(-n2c(SCC(=O)N3CCCCC3C)nnc2-c2cccnc2)cc1 (stereo not drawn) | 87% (inactive) | 98.7% (inactive) | 102% (inactive) | 10.5% (inactive) | 91.1% | 102% | -5.54% (inactive) | 2% (inactive)
Cn1c(=O)cc(OCCCC(=O)N2CCCCC2)c2ccccc21 | 98% (inactive) | 87.5% (inactive) | 91.5% (inactive) | 12% (inactive) | 79.5% | 91.5% | -1.82% (inactive) | 0.98% (inactive)
COc1cc2c(=O)nc3n(c2cc1OC)C(c1ccccc1)N=C(N)N3 (stereo not drawn) | 69% (inactive) | 109% (inactive) | 97.1% (inactive) | -2.35% (inactive) | 99.4% | 97.1% | -2.84% (inactive) | 20.2% (inactive)
CCN(CC)C(=O)CSC1=C(C#N)C(c2ccco2)C(C(=O)OCCOC)=C(C)N1 (stereo not drawn) | 116% (inactive) | 101% (inactive) | 78% (inactive) | 6.37% (inactive) | 71.6% | 78% | -6.16% (inactive) | 2.58% (inactive)
O=C(CN1C(=O)c2cccc3cccc1c23)Nc1ccccc1C(=O)NCc1ccco1 | 89% (inactive) | 108% (inactive) | 78.9% (inactive) | -2.93% (inactive) | 81.8% | 78.9% | -1.49% (inactive) | -8.67% (inactive)
CCN(CC)CCOC(=O)c1ccc(NC(=O)COc2cc(=O)n(CC)c3ccccc23)cc1 | 103% (inactive) | 98.3% (inactive) | 109% (inactive) | 26.6% (inactive) | 82.1% | 109% | -2.86% (inactive) | -10% (inactive)
O=C(NC1CCCCCCC1)C1CCN(c2nc3ccccc3o2)CC1 | 106% (inactive) | 85.7% (inactive) | 92.2% (inactive) | -2.57% (inactive) | 94.7% | 92.2% | 7.2% (inactive) | 1.09% (inactive)
CC1CC(C)CN(c2nc3c(c(=O)[nH]c(=O)n3C)n2CCCSc2nc3ccccc3s2)C1 (stereo not drawn) | 59% (inactive) | 115% (inactive) | 100% (inactive) | -5.73% (inactive) | 106% | 100% | -0.14% (inactive) | 4.36% (inactive)
Cc1c(Cl)cccc1NC(=O)CCN1CCCCCC1 | 116% (inactive) | 103% (inactive) | 88.3% (inactive) | 2.1% (inactive) | 86.2% | 88.3% | -6.85% (inactive) | 5.64% (inactive)
COc1ccc(-c2nsc(SCC(=O)Nc3cc(C)on3)n2)cc1 | 79% (inactive) | 79.4% (inactive) | 84.8% (inactive) | -5.36% (inactive) | 90.2% | 84.8% | -5.07% (inactive) | 3.09% (inactive)

SMILES | viability [1] | viability [2] | viability [3] | differential viability (reversal) ([4]; H69AR cells + 2 uM doxorubicin) | viability [4, 7] | viability [4, 8] | inhibition [5] | inhibition [6]
CCN(C(=O)c1ccnc(C(C)(C)C)c1)c1ccccc1 | 88% (inactive) | 94.4% (inactive) | 79.2% (inactive) | -4.02% (inactive) | 83.3% | 79.2% | -6.85% (inactive) | 2% (inactive)
Cc1ccc2c(c1)C(N1CCCC1=O)CC(c1ccco1)N2 (stereo not drawn) | 108% (inactive) | 74.7% (inactive) | 68.7% (inactive) | 2.15% (inactive) | 66.6% | 68.7% | -5.6% (inactive) | -6.51% (inactive)
COc1ccc(S(=O)(=O)Nc2cc(C)on2)cc1OC | 80% (inactive) | 97.1% (inactive) | 105% (inactive) | 1.57% (inactive) | 104% | 105% | -1.1% (inactive) | -5.81% (inactive)
O=C(C1CCCCC1)N1CC(=O)N2CCc3ccccc3C2C1 (stereo not drawn) | 104% (inactive) | 107% (inactive) | 96.7% (inactive) | -3.46% (inactive) | 100% | 96.7% | -0.91% (inactive) | -0.83% (inactive)
C[N+](C)(C)CCCCCCCCCC[N+](C)(C)C | 106% (inactive) | 100% (inactive) | 104% (inactive) | 13.9% (inactive) | 90% | 104% | 1.69% (inactive) | -1.5% (inactive)
CCN(CC(=O)NC1CCS(=O)(=O)C1)C(=O)C(c1ccccc1)c1ccccc1 (stereo not drawn) | 119% (inactive) | 102% (inactive) | 102% (inactive) | 14.2% (inactive) | 88.2% | 102% | -5.14% (inactive) | -2.91% (inactive)
CCc1ccc(NC(=O)CS(=O)CC(=O)NC(C)CCc2ccco2)cc1 (stereo not drawn) | 120% (inactive) | 93.1% (inactive) | 106% (inactive) | 11.5% (inactive) | 94.3% | 106% | -1.56% (inactive) | -4.59% (inactive)
COc1cc(C(=O)N2CCCC(c3nc(-c4cccs4)no3)C2)cc(OC)c1OC (stereo not drawn) | 90.5% (inactive) | 94.2% (inactive) | 89.7% (inactive) | 20.3% (inactive) | 69.4% | 89.7% | -1.05% (inactive) | 16% (inactive)
O=C(Cn1c(=O)n(CC2CCCO2)c(=O)c2ccccc21)c1ccccc1 (stereo not drawn) | 121% (inactive) | 79.1% (inactive) | 81.5% (inactive) | -7.53% (inactive) | 89% | 81.5% | -1.17% (inactive) | 6.39% (inactive)
O=C(OC1CCc2ccccc2C1=O)c1ccccc1O (stereo not drawn) | 71% (inactive) | 106% (inactive) | 78.6% (inactive) | -13.2% (inactive) | 91.8% | 78.6% | -1.33% (inactive) | -1.27% (inactive)
COC(=O)CSc1nnc(-c2cccs2)n1-c1ccc(Cl)cc1 | 88% (inactive) | 93.8% (inactive) | 89.8% (inactive) | 6.75% (inactive) | 83.1% | 89.8% | -8.49% (inactive) | -4.68% (inactive)
C=CCn1c(SCC(=O)Nc2ccccc2OC)nnc1-c1ccccn1 | 84% (inactive) | 92.4% (inactive) | 27.6% (active) | -38.3% (inactive) | 65.9% | 27.6% | -3.78% (inactive) | -4.36% (inactive)
Cc1ccc2cc(C(c3nnnn3C3CCCC3)N3CCN(c4ccc(F)cc4)CC3)c(=O)[nH]c2c1 (stereo not drawn) | 93% (inactive) | 101% (inactive) | 67.6% (inactive) | 8.08% (inactive) | 59.6% | 67.6% | -5.6% (inactive) | 1.27% (inactive)
O=C(CCn1c(=O)oc2ccccc21)N1CCCCCC1 | 112% (inactive) | 99% (inactive) | 98.3% (inactive) | 5.09% (inactive) | 93.3% | 98.3% | 0.95% (inactive) | -1.64% (inactive)
CCCc1cc(=O)[nH]c(Nc2ccc(OC)c(Cl)c2)n1 | 115% (inactive) | 76.1% (inactive) | 70.6% (inactive) | -7.59% (inactive) | 78.2% | 70.6% | -3.51% (inactive) | 4.43% (inactive)
O=S(=O)(c1cccc(S(=O)(=O)N2CCC(N3CCCCC3)CC2)c1)N1CCOCC1 | 103% (inactive) | 98.9% (inactive) | 93.6% (inactive) | 9.45% (inactive) | 84.2% | 93.6% | -0.78% (inactive) | -2.95% (inactive)
CCOC(=O)C1=C(C)NC(C)=C(C(=O)OC)C1c1cccc(Cl)c1Cl (stereo not drawn) | 86% (inactive) | 11.2% (active) | 72% (inactive) | 4.92% (inactive) | 67.1% | 72% | 11.3% (inactive) | 13.2% (inactive)
CC(Cc1ccc(O)c(O)c1)C(C)Cc1ccc(O)c(O)c1 (stereo not drawn) | 87% (inactive) | 22.3% (active) | 77.4% (inactive) | -1.66% (inactive) | 79.1% | 77.4% | -5.45% (inactive) | -6.33% (inactive)
